# Screening results (PubChem BioAssay)
# Shown are actives, neighbours in structure and some others; about 2.1% of the full set was active somewhere.
# ERp5 inh: inhibitors of human ERp5; ERp5 insulin aggregation, absorbance 650 nm, 90 min; inhibition, % at 9.99 µM; Q15084; actives 0.05% (n = 350,000);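 active = mean replicate inhibition above about 25%, with every replicate also reaching it, limit read from the data, passing the limit was not always enough; inconclusive = only one of those two criteria met; inactive = neither criterion met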
# ARNT TACC3 PPI: ARNT/TACC3 interaction disruption | actives 0.66% (n = 390,000) | Q9Y6A5 | inhibition, % at 9.99 µM | AlphaScreen His-ARNT PAS-B/GST-TACC3 binding, luminescence; TACC3 fragment carries E629A point mutation;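 active = mean inhibition of replicates at least 50% and at least half of replicates each reaching 50%; inconclusive = half or more replicates reach 50% but mean below 50%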;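 note: 0% = complete ARNT plus TACC3 wells and 100% = ARNT alone without TACC3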
# MLL AF4-AF9 inh: blocks AF4 peptide binding to human AF9; P42568; AlphaScreen, biotin-AF4 peptide binding to FLAG-AF9; inhibition, % at 10 µM; actives 0.47% (n = 350,000); AID 651704;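 active = every replicate reaching a set inhibition limit, whatever the replicate mean, cut at about 25% in these data; inconclusive = mean inhibition reaches that limit but some replicates miss it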;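 note: 0% = plate neutral control median and 100% = total signal loss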
# Target sequence (P42568 whole entry, looked up): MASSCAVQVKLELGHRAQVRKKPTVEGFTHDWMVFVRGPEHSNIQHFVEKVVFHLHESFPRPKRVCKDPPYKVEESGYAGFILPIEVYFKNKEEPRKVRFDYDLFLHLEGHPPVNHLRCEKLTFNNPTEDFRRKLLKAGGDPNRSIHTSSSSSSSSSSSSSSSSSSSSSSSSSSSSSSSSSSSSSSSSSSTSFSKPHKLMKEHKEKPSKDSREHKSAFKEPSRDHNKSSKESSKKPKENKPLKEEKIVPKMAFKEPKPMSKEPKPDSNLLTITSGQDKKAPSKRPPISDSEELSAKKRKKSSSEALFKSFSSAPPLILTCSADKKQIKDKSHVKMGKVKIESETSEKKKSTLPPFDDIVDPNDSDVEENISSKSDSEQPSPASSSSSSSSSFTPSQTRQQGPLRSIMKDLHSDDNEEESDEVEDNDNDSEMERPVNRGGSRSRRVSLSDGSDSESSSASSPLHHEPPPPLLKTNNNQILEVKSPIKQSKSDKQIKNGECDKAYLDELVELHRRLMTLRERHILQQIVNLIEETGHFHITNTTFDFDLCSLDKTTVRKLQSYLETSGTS
# FGF22 binding: binders of recombinant human FGF22 by thermal shift | Q9HCT0 | actives 1.5% (n = 340,000) | activity (Tm shift, normalised), % at 9.99 µM | SYPRO orange fluorescence; percent of sucrose octasulfate shift, DMSO zero | AID 651658;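 active = mean Tm shift, scaled 0 neutral to 100 positive control, at about 1.3% or above, every replicate too, limit read from the data; inconclusive = no clear call, values can overlap the other calls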
# FN deposition inh: fibronectin deposition inhibition; AH1F fibroblasts, Alexa488-fibronectin deposition fluorescence, overnight; inhibition, % at 12.6 µM; actives 0.086% (n = 350,000);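 active = mean inhibition across replicates of 30% or more, regardless of how many single replicates reach that level; inconclusive = mean under 30% yet at least half of replicates reach 30%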;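 note: positive control wells lacked labelled fibronectin entirely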
#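 Measured by – fluorescence 485/525 nm · System – AH1F fibroblast monolayer, labelled fibronectin deposition · Amount – 10000 cells per well · Buffer or medium – serum-reduced DMEM (2% serum) · Doses – single dose, pinned · Also added – fluorescent fibronectin at 24 nM final · Schedule – 1 h cell attachment, overnight exposure to compound and label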
# PDI turbidity: PDI (human) enzyme inhibition. inhibition, % at 10 µM. actives 0.052% (n = 350,000). PDI insulin aggregation turbidity, A650, 90 min. P07237;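 active = mean inhibition across replicates of 30% or more, whatever share of single replicates reach that level; inconclusive = mean inhibition below 30% while every single replicate reaches 30%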
# * marks the source's active call; other numbers are inactive results; ? = inconclusive; / = no result given.
SMILES,ERp5 inh,ARNT TACC3 PPI,MLL AF4-AF9 inh,FGF22 binding,FN deposition inh,PDI turbidity
COc1ccc(/C=N/Nc2nc(=O)[nH]nc2C)cc1[N+](=O)[O-],/,/,/,/,-10,-34
CCOc1ccc(-c2nnc(SCC(=O)N3CCNC3=O)o2)cc1,-3,13,28*,0,-2,-12
Cc1cc(C(F)(F)F)c2c(N)c(C(=O)NCc3ccc(Cl)cc3)sc2n1,-1,/,-1,43*,-14,/
Cc1ccc(C(=O)Cc2ccccc2)cc1,-5,-21,-8,44*,-5,7
CN(CC(=O)Nc1ccccc1)CC(=O)Nc1ccc(F)cc1,1,-15,1,0,5,-3
COc1ccc([N+](=O)[O-])cc1NS(=O)(=O)c1ccc(C(=O)N2CCCC2)cc1,9,-5,0,0,34*,5
CC(C)NC(=O)N(C)C[C@H]1Oc2ccc(NC(=O)CCN3CCOCC3)cc2C(=O)N([C@H](C)CO)C[C@@H]1C,-2,-13,-1,0,39*,-1
CC(C)NC(=O)N(C)C[C@@H]1Oc2cc(C#Cc3ccc(F)cc3)ccc2S(=O)(=O)N([C@@H](C)CO)C[C@H]1C,5,3,1,0,/,/
CN1c2ccc(C3=CCCCC3)cc2[C@@H]2[C@@H](CCN2C(=O)C2CCCCC2)[C@H]1CO,-6,/,25*,/,-1,/
CC[C@H](C)[C@H](NC(N)=O)C(=O)Nc1ccc(NC(C)=O)cc1,2,-5,96*,0,-12,-1
CCc1nnc(NS(=O)(=O)c2ccc(NC(=O)/C=C/c3ccccc3Cl)cc2)s1,-6,2,2,1.8*,-3,-2
CCOc1cc(/C=C2\SC(=S)N(C(C(=O)O)c3ccccc3)C2=O)ccc1O (centres undefined),0,12,1,/,7,35*
CCCN1[C@@H]2c3ccc(-c4cccnc4)c(=O)n3C[C@@H]2[C@@H](CO)[C@@H]1C(=O)NCCCN1CCOCC1,5,-14,2,0,/,/
CCC(=O)Nc1ccc2c(c1)C(=O)N(C)C[C@H](OC)[C@@H](C)CN(C(=O)COC)[C@@H](C)CO2,-8,-22,2,0,-3,/
CC(Sc1ccsc1[N+](=O)[O-])C(=O)NCc1ccccc1 (centres undefined),-1,/,0,43*,5,/
O=C(NC(O)C(=O)c1ccccc1)c1ccccn1 (centres undefined),-2,7,0,0,2,-10
C[C@@H]1CCCCO[C@H](CN(C)Cc2ccc(C(F)(F)F)cc2)[C@@H](C)CN([C@@H](C)CO)C(=O)c2cc(NC(=O)Nc3ccc4c(c3)OCO4)ccc2O1,-1,4,3,0,/,/
O=C(C[C@H]1CC[C@@H]2[C@H](COC[C@H](O)CN2C(=O)c2cccnc2)O1)NCc1ccccc1,4,0,-1,0,-3,/
Cc1ccc2oc(C(=O)N(Cc3ccc(N(C)C)cc3)CC3CCCO3)c(C)c2c1 (centres undefined),3,13,28*,0,6,-10
Cc1cc(NC(=O)Cn2ccsc2=N)c([N+](=O)[O-])cc1C,-5,/,1,43*,-16,23
CC1=NN(c2ccc(C)cc2)C(=O)/C1=C\C=C\c1ccccc1,-1,/,1,0,3,6
CC1CCN(C(=O)COC(=O)CCC(=O)c2ccc(F)cc2)CC1,0,/,0,43*,-1,4
COc1cccc(C(=O)Nc2ccc3c(c2)C(=O)N(C)[C@H]2CC[C@H](CC(=O)NCC4CC4)O[C@@H]2CO3)c1,3,-9,0,0,-13,/
C[C@@H]1CN([C@H](C)CO)C(=O)c2cc(N(C)C)ccc2O[C@@H]1CN(C)Cc1ccccc1,1,3,-1,-1,/,/
O=C(Nc1cc(F)ccc1F)N1C[C@@H]2[C@H](c3ccccc31)[C@@H](CO)N2C(=O)c1ccccc1,2,-1,-19,0,/,/
